Experimental data collected from several papers.
Each line is one published result; the experiments were not run side by side.
Target: Serine/threonine-protein kinase Nek2 (NEK2, Homo sapiens, UniProt P51955)

Structure (SMILES)	observed	action	technique	tested at	measurement	value
CCCOc1ccc(OC)c(F)c1C(=O)c1ccc(C(=O)N[C@@H]2CNC[C@H]2NC(=O)c2ccc3[nH]ncc3c2)cc1	enzyme activity	inhibitor		10 µM	remaining activity	66%
CNC(=O)c1cc(Oc2ccc(NC(=O)Nc3ccc(Cl)c(C(F)(F)F)c3)cc2)ccn1	enzyme activity	inhibitor		10 µM	inhibition	-16%
Nc1nc(NC2CCCCC2)sc1C(=O)c1ccccc1	enzyme activity	inhibitor		10 µM	remaining activity	93%
Cn1c2c(c3ccccc31)C(C#N)C(C)(C)NC2=O (stereo not shown)	thermal stability		DSF	10 µM	ΔTm	-0.1 °C
CC(C)(C)c1nc2c(s1)c1nc(N)ncc1c1ccc(NS(=O)(=O)c3c(F)cccc3F)c(F)c12	enzyme activity	inhibitor	radiometric	1 µM	remaining activity	103%
COc1cc(Nc2cnc(C#N)c(O[C@H](C)CN(C)C)n2)ncc1-c1cnn(C)c1	enzyme activity	inhibitor	radiometric	10 µM	remaining activity	64%
N#CCCc1ccc2c(c1)-c1[nH]c3ccc([N+](=O)[O-])cc3c1CC(=O)N2	cell-free assay			0.5 µM	remaining signal	92.7%
Oc1cccc(-c2nc(N3CCOCC3)c3oc4ncccc4c3n2)c1	enzyme activity	inhibitor		10 µM	remaining activity	86%
Cc1ccc(Nc2nccc(N(C)c3ccc4c(C)n(C)nc4c3)n2)cc1S(N)(=O)=O	enzyme activity	inhibitor		0.3 µM	inhibition	2%
CN1CCC2(CC1)NC(=O)c1c(c3ccc(Cl)c(Cl)c3n1C)C2C#N (racemic)	thermal stability		DSF	10 µM	ΔTm	0.1 °C
CN(C)C1CCN(CC#Cc2nn(C3CCCC3)c3nc(NCc4ccccc4)ncc23)C1 (stereo not shown)	enzyme activity	inhibitor	FRET	10 µM	inhibition	15%
CCCS(=O)(=O)Nc1ccc(F)c(C(=O)c2c[nH]c3ncc(-c4ccc(Cl)cc4)cc23)c1F	enzyme activity	inhibitor		1 µM	inhibition	< 20%
Cc1c(NC(=O)c2cc(C(N)=O)nc3cc(F)ccc23)c(C(F)(F)F)nn1Cc1ccc(C#N)cc1	cell-free assay		competition with immobilised ligand	1 µM	remaining binding	100%
Nc1ncnc2occ(-c3ccc(NC(=O)Nc4cc(C(F)(F)F)ccc4F)cc3)c12	cell-free assay	inhibitor		20 µM	remaining signal	2.1%
C=CC(=O)Nc1cc(Nc2nccc(Nc3cc(Cl)c(F)cc3C(C)(C)O)n2)c(OC)cc1N1CC[C@@H](N(C)C)C1	enzyme activity	inhibitor		1 µM	inhibition	5%
FC(F)(F)Oc1cccc(-c2cnc3ccc(-c4ccncc4)nn23)c1	enzyme activity	inhibitor	radiometric	1 µM	activity vs control	91%
Cn1c2c(c3ccc(Cl)c(Cl)c31)C(C#N)C1(CCOCC1)NC2=O (stereo not shown)	thermal stability		DSF	10 µM	ΔTm	-0.2 °C
COc1cc(/C=C/C(=O)CC(=O)/C=C/c2ccc(O)c(OC)c2)ccc1O	enzyme activity	inhibitor		1 µM	activity vs control	99%
CCN(CC)c1ccc(C2=NNC(=O)CC2C)cc1[N+](=O)[O-] (stereo not shown)	enzyme activity	inhibitor		10 µM	remaining activity	91%

Structure (SMILES)	observed	action	technique	tested at	measurement	value
Cc1noc([C@H]2C[C@@H](c3ccc(C(F)(F)F)cc3)CN(C(=O)N3CCS(=O)(=O)C3)C2)n1	cell-free assay		competition with immobilised ligand	1 µM	remaining binding	100%
Nc1nc(Nc2ccccc2)sc1C(=O)c1c(F)cccc1F	enzyme activity	inhibitor		10 µM	remaining activity	92%
CSc1nc(C)c(-c2ccnc(Nc3ccc(N4CCOCC4)cc3)c2)[nH]1	enzyme activity	inhibitor		10 µM	inhibition	20%
CC/C(=N\NC(=O)NCc1cccc(O)c1)c1ccc(O)c(C)c1O	enzyme activity	inhibitor		0.1 µM	inhibition	-2.4%
CC(C)(O)[C@H]1CC[C@H](Nc2ccc3ncc(-c4cccc(C(F)(F)F)c4)n3n2)CC1	enzyme activity	inhibitor		1 µM	remaining activity	100%
CN(C(=O)c1ccccc1)c1cc(N(C)c2ccc3c(c2)CCc2ccc(C(=O)NCCN4CCOCC4)cc2C3=O)ccc1F	cell-free assay		competition with immobilised ligand	1 µM	remaining binding	96%
Cc1sc(C(=O)NC2COC2)cc1-n1cc(NC(=O)Nc2c(F)cccc2Cl)cn1	enzyme activity	inhibitor		10 µM	remaining activity	88%
Cn1c2c(c3ccc(Cl)c(Cl)c31)C(C#N)C1(CCCC1)NC2=O (stereo not shown)	thermal stability		DSF	10 µM	ΔTm	0.3 °C
Cc1c(NC(=O)c2cc(C(N)=O)nc3cc(F)ccc23)c(C(F)(F)F)nn1Cc1ccc(C(C)(C)C)cc1	cell-free assay		competition with immobilised ligand	1 µM	remaining binding	100%
CCN(CC)CCNC(=O)c1c(C)[nH]c(/C=C2\C(=O)Nc3ccc(F)cc32)c1C	enzyme activity	inhibitor		0.3 µM	inhibition	9%
CS(=O)(=O)NCC[C@H](NC(=O)c1cncc2c1cnn2-c1ccc(F)cc1)c1ccnc(S(C)(=O)=O)c1	cell-free assay		competition with immobilised ligand	1 µM	remaining binding	97%
COc1cc2ncnc(Nc3ccc(F)c(Cl)c3)c2cc1OCCCN1CCOCC1	cell-free assay			0.5 µM	remaining signal	98.4%
CCC(=N\O)/C(C)=C/c1ccc(F)cc1	cell-free assay		competition with immobilised ligand	1 µM	remaining binding	100%
CNCc1ccc(-c2cc(-c3nc(-c4ccc(S(=O)(=O)C(C)C)cc4)cnc3N)on2)cc1	enzyme activity	inhibitor		2 µM	inhibition	2%
COc1ccc2c(c1)O[C@H](c1ccc(OC)c(OC)c1)C[C@@H]2NC(=O)C1(c2ccc3c(c2)OC(F)(F)O3)CC1	cell-free assay		competition with immobilised ligand	1 µM	remaining binding	100%
O=C1NC(=O)c2cc(Nc3ccc(F)cc3)c(Nc3ccc(F)cc3)cc21	cell-free assay			0.5 µM	remaining signal	96.3%
N#CC1(c2ccccn2)CCN(Cc2cc(C(=O)N3CCCC3)c(=O)n3ccccc23)CC1	cell-free assay		competition with immobilised ligand	1 µM	remaining binding	95%
COc1cc2ncnc(Nc3ccc(Oc4ccccc4)cc3C)c2cc1OC	enzyme activity	inhibitor		1 µM	inhibition	1%
